Source: ChEMBL document CHEMBL5550111, “Design, synthesis and biological evaluation of aryloxy thiophosphoramidate triesters of anticancer nucleoside analogues” (Bioorg Med Chem, 2024)

Experiments:
HT-29 [1] = assay: Cytotoxicity against human HT-29 cells assessed as maximum inhibition of cell viability upto 198 uM incubated for 72 hrs by MTS assay relative to control; format: functional; details: up to 198 µM
Summary of the method: (§1)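 Cells seeded at 0.5 to 100 × 10^3 per well the day before drug addition, then exposed to compound for 72 h. MTS added afterwards, with a further 4 h at 37 °C, and absorbance read. Tested in duplicate at 9 serial 3.16-fold dilutions, top concentration 198 μM. MI% is the maximum inhibition of viability across the tested range.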

HepG2 [2] = assay: Cytotoxicity against human HepG2 cells assessed as inhibition of cell viability incubated for 72 hrs by MTS assay; format: functional, cell-based; details: HepG2, 72 h
Summary of the method: (§2)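 Cells seeded at 0.5 to 100 × 10^3 per well the day before treatment, then exposed for 72 h to 9 serial concentrations (3.16-fold dilutions, top 198 μM), in duplicate. MTS added for a final 4 h at 37 °C and absorbance read. IC50 is the concentration giving 50% loss of viability. MI% is the maximum inhibition over the tested range.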

RPMI-8226 [3] = assay: Cytotoxicity against human RPMI-8226 cells assessed as maximum inhibition of cell viability upto 198 uM incubated for 72 hrs by MTS assay relative to control; format: functional; details: up to 198 µM; summary of the method: as §1
HepG2 [4] = assay: Cytotoxicity against human HepG2 cells assessed as maximum inhibition of cell viability upto 198 uM incubated for 72 hrs by MTS assay relative to control; format: functional; details: up to 198 µM; summary of the method: as §1
OVCAR-3 [5] = assay: Cytotoxicity against human OVCAR-3 cells assessed as maximum inhibition of cell viability upto 198 uM incubated for 72 hrs by MTS assay relative to control; format: functional; details: up to 198 µM; summary of the method: as §1
RT112/84 [6] = assay: Cytotoxicity against human RT112/84 cells assessed as maximum inhibition of cell viability upto 198 uM incubated for 72 hrs by MTS assay relative to control; format: functional; details: up to 198 µM; summary of the method: as §1
HT-29 [7] = assay: Cytotoxicity against human HT-29 cells assessed as inhibition of cell viability incubated for 72 hrs by MTS assay; format: functional, cell-based; details: HT-29, 72 h; summary of the method: as §2
RT112/84 [8] = assay: Cytotoxicity against human RT112/84 cells assessed as inhibition of cell viability incubated for 72 hrs by MTS assay; format: functional, cell-based; details: RT112/84, 72 h; summary of the method: as §2
SK-MES-1 [9] = assay: Cytotoxicity against human SK-MES-1 cells assessed as inhibition of cell viability incubated for 72 hrs by MTS assay; format: functional, cell-based; details: SK-MES-1, 72 h; summary of the method: as §2
COLO 205 [10] = assay: Cytotoxicity against human COLO 205 cells assessed as maximum inhibition of cell viability upto 198 uM incubated for 72 hrs by MTS assay relative to control; format: functional; details: up to 198 µM; summary of the method: as §1
MIA PaCa-2 [11] = assay: Cytotoxicity against human MIA PaCa-2 cells assessed as maximum inhibition of cell viability upto 198 uM incubated for 72 hrs by MTS assay relative to control; format: functional; details: up to 198 µM; summary of the method: as §1
RPMI-8226 [12] = assay: Cytotoxicity against human RPMI-8226 cells assessed as inhibition of cell viability incubated for 72 hrs by MTS assay; format: functional, cell-based; details: RPMI-8226, 72 h; summary of the method: as §2
NCI-H1975 [13] = assay: Cytotoxicity against human NCI-H1975 cells assessed as maximum inhibition of cell viability upto 198 uM incubated for 72 hrs by MTS assay relative to control; format: functional; details: up to 198 µM; summary of the method: as §1
COLO 205 [14] = assay: Cytotoxicity against human COLO 205 cells assessed as inhibition of cell viability incubated for 72 hrs by MTS assay; format: functional, cell-based; details: COLO 205, 72 h; summary of the method: as §2
NCI-H1975 [15] = assay: Cytotoxicity against human NCI-H1975 cells assessed as inhibition of cell viability incubated for 72 hrs by MTS assay; format: functional, cell-based; details: NCI-H1975, 72 h; summary of the method: as §2
OVCAR-3 [16] = assay: Cytotoxicity against human OVCAR-3 cells assessed as inhibition of cell viability incubated for 72 hrs by MTS assay; format: functional, cell-based; details: OVCAR-3, 72 h; summary of the method: as §2
[17] = Prodrug activation assessed as carboxypeptidase Y (unknown origin) mediated (2S)-2-[[[(2R,3S,5R)-[…]-3-hydroxy-tetrahydrofuran-2-yl]methoxy-hydroxy-phosphoryl]amino]propanoic acid formation from intermediate (2S)-2-[[[(2R,3S,5R)-5-(5-fluoro-2,4-dioxo-pyrimidin-1-yl)-3-hydroxy-tetrahydrofuran-2-yl]methoxy-(1-naphthyloxy)phosphinothioyl]amino]propanoic acid at 5 mg measured for 48 hrs by 31P-NMR assay
Summary of the method: (§3)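 Thiophosphoramidate (5 mg, about 0.008 mmol) dissolved in 150 µL acetone-d6, with 300 µL TRIZMA buffer pH 7.6 added. Enzymatic conversion followed by 31P-NMR.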

MIA PaCa-2 [18] = assay: Cytotoxicity against human MIA PaCa-2 cells assessed as inhibition of cell viability incubated for 72 hrs by MTS assay; format: functional, cell-based; details: MIA PaCa-2, 72 h; summary of the method: as §2
SK-MES-1 [19] = assay: Cytotoxicity against human SK-MES-1 cells assessed as maximum inhibition of cell viability upto 198 uM incubated for 72 hrs by MTS assay relative to control; format: functional; details: up to 198 µM; summary of the method: as §1
MDA-MB-231 [20] = assay: Cytotoxicity against human MDA-MB-231 cells assessed as inhibition of cell viability incubated for 72 hrs by MTS assay; format: functional, cell-based; details: MDA-MB-231, 72 h; summary of the method: as §2
[21] = Cytotoxicity against human T24/83 cells assessed as inhibition of cell viability incubated for 72 hrs by MTS assay; format: functional, cell-based; details: T24/83, 72 h; summary of the method: as §2
A2780 [22] = assay: Cytotoxicity against human A2780 cells assessed as maximum inhibition of cell viability upto 198 uM incubated for 72 hrs by MTS assay relative to control; format: functional; details: up to 198 µM; summary of the method: as §1
PC-3 [23] = assay: Cytotoxicity against human PC-3 cells assessed as maximum inhibition of cell viability upto 198 uM incubated for 72 hrs by MTS assay relative to control; format: functional; details: up to 198 µM; summary of the method: as §1
PANC-1 [24] = assay: Cytotoxicity against human PANC-1 cells assessed as maximum inhibition of cell viability upto 198 uM incubated for 72 hrs by MTS assay relative to control; format: functional; details: up to 198 µM; summary of the method: as §1
[25] = Prodrug activation assessed as carboxypeptidase Y (unknown origin) mediated (2S)-2-[[[(2R,3R,5R)-5-(4-amino-2-oxo-pyrimidin-1-yl)-4,4-difluoro-3-hydroxy-tetrahydrofuran-2-yl]methoxy-hydroxy-phosphoryl]amino]propanoic acid formation from intermediate (2S)-2-[[[(2R,3R,5R)-5-(4-amino-2-oxo-pyrimidin-1-yl)-4,4-difluoro-3-hydroxy-tetrahydrofuran-2-yl]methoxy-phenoxy-phosphinothioyl]amino]propanoic acid at 5 mg measured for 48 hrs by 31P-NMR assay; summary of the method: as §3
PANC-1 [26] = assay: Cytotoxicity against human PANC-1 cells assessed as inhibition of cell viability incubated for 72 hrs by MTS assay; format: functional, cell-based; details: PANC-1, 72 h; summary of the method: as §2
PC-3 [27] = assay: Cytotoxicity against human PC-3 cells assessed as inhibition of cell viability incubated for 72 hrs by MTS assay; format: functional, cell-based; details: PC-3, 72 h; summary of the method: as §2
MDA-MB-231 [28] = assay: Cytotoxicity against human MDA-MB-231 cells assessed as maximum inhibition of cell viability upto 198 uM incubated for 72 hrs by MTS assay relative to control; format: functional; details: up to 198 µM; summary of the method: as §1
[29] = Prodrug activation assessed as carboxypeptidase Y (unknown origin) mediated intermediate (2S)-2-[[[(2R,3R,5R)-5-(4-amino-2-oxo-pyrimidin-1-yl)-4,4-difluoro-3-hydroxy-tetrahydrofuran-2-yl]methoxy-phenoxy-phosphinothioyl]amino]propanoic acid formation at 5 mg measured after 5 hrs by 31P-NMR assay; set-up: species or system Homo sapiens; summary of the method: as §3
BXPC-3 [30] = assay: Cytotoxicity against human BXPC-3 cells assessed as inhibition of cell viability incubated for 72 hrs by MTS assay; format: functional, cell-based; details: BXPC-3, 72 h; summary of the method: as §2
BXPC-3 [31] = assay: Cytotoxicity against human BXPC-3 cells assessed as maximum inhibition of cell viability upto 198 uM incubated for 72 hrs by MTS assay relative to control; format: functional; details: up to 198 µM; summary of the method: as §1
A2780 [32] = assay: Cytotoxicity against human A2780 cells assessed as inhibition of cell viability incubated for 72 hrs by MTS assay; format: functional, cell-based; details: A2780, 72 h; summary of the method: as §2

Row | SMILES | Imax (HT-29 [1]) [%] | IC50 (HepG2 [2]) [µM] | Imax (HepG2 [4]) [%] | Imax (OVCAR-3 [5]) [%] | Imax (RT112/84 [6]) [%] | IC50 (HT-29 [7]) [µM] | IC50 (RT112/84 [8]) [µM] | IC50 (SK-MES-1 [9]) [µM] | Imax (COLO 205 [10]) [%] | Imax (MIA PaCa-2 [11]) [%] | IC50 (COLO 205 [14]) [µM] | IC50 (OVCAR-3 [16]) [µM] | IC50 (MIA PaCa-2 [18]) [µM] | Imax (SK-MES-1 [19]) [%] | other results
1 | C[C@H](NP(=S)(OC[C@H]1O[C@@H](n2cc(F)c(=O)[nH]c2=O)C[C@@H]1O)Oc1cccc2ccccc12)C(=O)OCc1ccccc1 (stereo partly specified) | 100 | 25.5 | 100 | 100 | 97 | 2.81 | 2.49 | 2.49 | 100 | 100 | 4 | 21.5 | 2.69 | 97 | Imax (RPMI-8226 [3]): 100%; IC50 (RPMI-8226 [12]): 6.63 µM; Imax (NCI-H1975 [13]): 100%; IC50 (NCI-H1975 [15]): 100 µM; Drug metabolism [17]: Metabolite_Detected
2 | C[C@H](NP(=S)(OC[C@H]1O[C@@H](n2ccc(N)nc2=O)C(F)(F)[C@@H]1O)Oc1ccccc1)C(=O)OCc1ccccc1 (stereo partly specified) | 99 | 27.1 | 98 | 46 | 94 | 11.5 | 0.92 | 0.92 | 97 | 99 | 22.3 | 97.4 | 3.83 | 94 | IC50 (MDA-MB-231 [20]): 11.6 µM; IC50 [21]: 0.32 µM; Imax (A2780 [22]): 100%; Imax (PC-3 [23]): 96%; Imax (PANC-1 [24]): 99%; Drug metabolism [25]: Metabolite_Detected; IC50 (PANC-1 [26]): 76.4 µM; IC50 (PC-3 [27]): 43.9 µM; Imax (MDA-MB-231 [28]): 91%; Drug metabolism [29]: Metabolite_Detected; IC50 (BXPC-3 [30]): 8.16 µM; Imax (BXPC-3 [31]): 95%; IC50 (A2780 [32]): 3.58 µM
